Screening data from PubChem BioAssay.
Rows were chosen to be rich in hits. Some 4.1% of all compounds tested hit in one or more screens of this group.
UBC13 polyUb = human UBC13 polyubiquitination inhibition | P61088 | UBC13 polyubiquitin chain formation, TR-FRET | inhibition, % at 20 µM | 330,000 compounds, 0.47% hits | AID 485273; in the data active = inhibition above about 45%, passing the limit was not always enough
XBP1 UPR activ = adaptive UPR (XBP1) activation. activation, % at 20 µM. 330,000 compounds, 0.33% hits. AID 463104. CHO-XBP1 luciferase reporter, IRE1-XBP1 UPR activation, luminescence; percent of tunicamycin response, DMSO as zero;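 active = versus positive control, 20 µM dose yields 30% or more activation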;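 note: 100% = tunicamycin at 10 µg/mL and 0% = DMSO only wells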
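incubation = overnight seeding at 37 °C, 6 h compound treatment at 37 °C | assay system = CHO-XBP1 cells stably carrying IRE1-XBP1-driven luciferase reporter | input = 1000 cells per well | detection = luciferase luminescence | dosing = single point, 20 µM final compound, 1% DMSO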
CHOP UPR activ = activators of apoptotic arm of unfolded protein response (CHOP). CHO-CHOP luciferase reporter, UPR activation, luminescence; percent of tunicamycin response over DMSO baseline. activation, % at 10 µM. 330,000 compounds, 0.34% hits. AID 449763;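 active = at 10 µM dose, activation of 40% or more, normalized to positive control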;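 note: 100% = tunicamycin at 10 µg/mL and 0% = DMSO alone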
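measured by = luciferase luminescence | assay system = CHO-CHOP cells, stable luciferase reporter of PERK-eIF2a-CHOP signalling | amount = 500 reporter cells seeded per well | timing = 6 h compound exposure at 37 °C after overnight seeding | controls = positive tunicamycin 10 µg/mL, negative DMSO alone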
Mdm2-MdmX inh = human Mdm2/MdmX binding inhibition; SaOS-2 split-luciferase Mdm2/MdmX complementation, luminescence; inhibition, % at 8 µM; 330,000 compounds, 3% hits; AID 485346;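 active = inhibition of at least 50% at 8 µM in the primary screen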
Apaf-1 inh = inhibitors of human Apaf-1 apoptosome; reconstituted apoptosome caspase-3 activity, DEVD-Rh110 fluorescence; inhibition, % at 20 µM; 330,000 compounds, 0.71% hits; AID 489030; active = inhibition of at least 40% at 20 µM;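 note: plate controls were DMSO wells for no effect and DEVD-CHO caspase inhibitor wells for full effect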
Target sequence (O14727 whole entry, looked up): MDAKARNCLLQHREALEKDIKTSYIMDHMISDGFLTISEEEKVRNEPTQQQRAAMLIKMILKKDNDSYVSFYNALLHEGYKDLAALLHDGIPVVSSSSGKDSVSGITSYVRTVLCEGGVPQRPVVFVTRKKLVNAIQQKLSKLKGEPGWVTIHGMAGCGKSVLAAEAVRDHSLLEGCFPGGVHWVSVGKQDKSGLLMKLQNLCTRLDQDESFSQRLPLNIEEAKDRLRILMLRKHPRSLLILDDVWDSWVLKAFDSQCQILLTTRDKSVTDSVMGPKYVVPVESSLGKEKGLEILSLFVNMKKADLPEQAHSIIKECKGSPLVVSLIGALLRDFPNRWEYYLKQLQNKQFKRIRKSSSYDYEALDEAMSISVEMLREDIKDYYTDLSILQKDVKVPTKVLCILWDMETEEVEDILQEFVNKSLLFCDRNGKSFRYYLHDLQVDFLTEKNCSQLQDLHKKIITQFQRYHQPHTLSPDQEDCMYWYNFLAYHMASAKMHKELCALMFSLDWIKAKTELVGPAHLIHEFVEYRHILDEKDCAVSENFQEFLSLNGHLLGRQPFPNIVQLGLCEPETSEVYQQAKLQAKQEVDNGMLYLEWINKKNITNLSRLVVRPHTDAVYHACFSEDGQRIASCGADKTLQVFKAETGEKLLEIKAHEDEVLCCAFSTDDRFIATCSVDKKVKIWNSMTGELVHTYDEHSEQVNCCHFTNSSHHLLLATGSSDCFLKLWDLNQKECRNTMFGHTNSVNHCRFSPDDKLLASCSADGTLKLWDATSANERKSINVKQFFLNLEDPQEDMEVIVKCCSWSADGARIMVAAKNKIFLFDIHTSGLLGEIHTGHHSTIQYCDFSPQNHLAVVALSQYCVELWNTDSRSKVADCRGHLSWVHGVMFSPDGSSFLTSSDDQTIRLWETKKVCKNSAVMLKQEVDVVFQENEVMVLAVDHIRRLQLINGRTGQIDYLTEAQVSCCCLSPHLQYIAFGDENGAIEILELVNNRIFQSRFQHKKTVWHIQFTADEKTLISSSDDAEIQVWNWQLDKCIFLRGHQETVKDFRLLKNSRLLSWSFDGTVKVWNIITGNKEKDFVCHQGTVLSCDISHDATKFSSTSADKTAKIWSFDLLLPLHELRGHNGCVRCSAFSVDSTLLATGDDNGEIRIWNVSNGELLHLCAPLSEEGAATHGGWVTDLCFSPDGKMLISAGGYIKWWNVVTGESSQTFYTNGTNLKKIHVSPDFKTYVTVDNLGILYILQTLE
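Material: cell-free apoptosome with Apaf-1, procaspase-3 and caspase-9; Buffer or medium: Hepes pH 7.5 with detergent and BSA; Reagent: cytochrome c trigger plus (Z-DEVD)2-Rh110 caspase-3 substrate; Times: compound with Apaf-1, dATP, procaspase-3 30 min, then 50 min reaction, room temperature; Technique: Rh110 fluorescence intensity.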
Mdm2-MdmX conf = confirmation of human Mdm2/MdmX interaction inhibitors. inhibition, % at 8 µM. Mdm2-MdmX binding, luminescent assay. shares compounds with Mdm2-MdmX inh. 10,000 compounds, 55% hits. AID 489028; in the data active = inhibition above about 40%
Full FLuc ctr = full-length luciferase inhibition in Mdm2/MdmX counter-screen; 6,200 compounds, 77% hits; AID 504607; shares compounds with Mdm2-MdmX inh; SaOS-2 full-length luciferase counterscreen, luminescence; inhibition, % at 8 µM;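 active = mean inhibition at 8 µM reaching about 37%, which flags the compound as non-specific, limit read from the data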;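 note: p53-null SaOS-2 cells with luciferase driven by a doxycycline-inducible promoter; compound on cells about two nights before reading with doxycycline added after day one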
* marks the source's active call; other numbers are inactive results.

What do the screens show for `Cc1ccc(-c2nc(N/N=C/c3cccnc3)c3ccccc3n2)cc1`?
UBC13 polyUb: -2.8; XBP1 UPR activ: 4.9; CHOP UPR activ: 2.0; Mdm2-MdmX inh: -50.1; Apaf-1 inh: 19.9

What do the screens show for `COc1ccc2c(CC(=O)Nc3ncc(C)s3)coc2c1`?
UBC13 polyUb: 3.4; XBP1 UPR activ: 0.5; CHOP UPR activ: -0.1; Mdm2-MdmX inh: 66.4*; Apaf-1 inh: 1.5; Mdm2-MdmX conf: 65.7*; Full FLuc ctr: active

What do the screens show for `CCN1C(=O)[C@@H]2Cc3c([nH]c4ccccc34)C(c3ccc(OC)cc3)N2C1=S` (some centres not stated)?
UBC13 polyUb: -6.8; XBP1 UPR activ: 2.9; CHOP UPR activ: 0.3; Mdm2-MdmX inh: 73.1*; Apaf-1 inh: 19.4; Mdm2-MdmX conf: 58.0*; Full FLuc ctr: 57.5*

What do the screens show for `CNC(=O)COc1coc(CN2CCN(c3cccc(Cl)c3)CC2)cc1=O`?
UBC13 polyUb: -4.3; XBP1 UPR activ: -0.5; CHOP UPR activ: 0.3; Mdm2-MdmX inh: 20.2; Apaf-1 inh: -5.7

How did C/C(=N\NC(=O)c1ccc(NS(=O)(=O)c2cccs2)cc1)c1ccncc1 do in these assays?
UBC13 polyUb: -4.7; XBP1 UPR activ: -1.0; CHOP UPR activ: -3.2; Mdm2-MdmX inh: 5.5; Apaf-1 inh: 2.4

What do the screens show for `O=C(CN1C(=O)CSc2ccc(S(=O)(=O)N3CCCCC3)cc21)NCc1ccccc1Cl`?
UBC13 polyUb: 5.7; XBP1 UPR activ: -7.4; CHOP UPR activ: -0.9; Mdm2-MdmX inh: 14.8; Apaf-1 inh: 19.8

What do the screens show for `O=c1nc2cccc3c2=c(/c1=C(\O)c1ccccc1)c1ccccc1c3=O`?
UBC13 polyUb: -33.6; XBP1 UPR activ: -5.2; CHOP UPR activ: -1.7; Mdm2-MdmX inh: 51.7*; Apaf-1 inh: 19.1; Mdm2-MdmX conf: 27.9

What do the screens show for `CCOC(=O)c1[nH]c(C)c(/C(O)=C2\C(=O)C(=O)N(CCN(C)C)C2c2ccncc2)c1C` (configuration not stated)?
UBC13 polyUb: -0.2; XBP1 UPR activ: -1.2; CHOP UPR activ: 0.0; Mdm2-MdmX inh: 6.2; Apaf-1 inh: 3.7

What do the screens show for `CCOC(=O)[C@H]1[C@H]2COc3ccc(Br)cc3[C@@H]2N2C(=O)c3ccc(Cl)cc3NC(=O)[C@@]12C`?
UBC13 polyUb: -6.6; XBP1 UPR activ: 7.8; CHOP UPR activ: -1.0; Mdm2-MdmX inh: 54.4*; Apaf-1 inh: 6.9; Mdm2-MdmX conf: 34.2

What do the screens show for `CC1(C)Cc2c(sc3ncnc(NNC(=S)NCc4ccccc4)c23)CO1`?
UBC13 polyUb: -4.9; XBP1 UPR activ: -0.2; CHOP UPR activ: -0.3; Mdm2-MdmX inh: 54.2*; Apaf-1 inh: -8.8; Mdm2-MdmX conf: 63.5*; Full FLuc ctr: 84.4*

How did Cc1ccc2nc(N3CCN(c4cccc(C)c4C)CC3)c3nnnn3c2c1 do in these assays?
UBC13 polyUb: 20.4; XBP1 UPR activ: -2.9; CHOP UPR activ: 0.8; Mdm2-MdmX inh: -8.7; Apaf-1 inh: 2.8

Results for Cc1nn(-c2ccccc2)c(C)c1-c1nnc(-c2c(C)nn(-c3ccccc3)c2C)o1 ?
UBC13 polyUb: 2.2; XBP1 UPR activ: 1.5; CHOP UPR activ: 1.4; Mdm2-MdmX inh: 56.0*; Apaf-1 inh: -6.5; Mdm2-MdmX conf: 5.1

Results for Nc1c(C(=O)Nc2nc3ccccc3s2)sc2nc(-c3cccs3)ccc12 ?
UBC13 polyUb: -11.6; XBP1 UPR activ: 28.9; CHOP UPR activ: 26.1; Mdm2-MdmX inh: 86.8*; Apaf-1 inh: 11.4; Mdm2-MdmX conf: -45.5

Results for O=C(Nc1ccc2c(c1)C(=O)N(c1ccccc1)C2=O)c1cccs1 ?
UBC13 polyUb: 5.1; XBP1 UPR activ: 28.4; CHOP UPR activ: 9.2; Mdm2-MdmX inh: 50.3*; Apaf-1 inh: -3.9; Mdm2-MdmX conf: 10.8

Results for CCC(=O)Nc1cc2nn(-c3ccc(C)cc3)nc2cc1C ?
UBC13 polyUb: -6.7; XBP1 UPR activ: -6.2; CHOP UPR activ: -4.5; Mdm2-MdmX inh: 66.5*; Apaf-1 inh: 0.2; Mdm2-MdmX conf: 67.2*; Full FLuc ctr: 145.8*

What do the screens show for `CCCN(CCC)CCCNC(=S)Nc1ccc2nc(N3CCCC3)cc(C)c2c1`?
UBC13 polyUb: 9.2; XBP1 UPR activ: -1.1; CHOP UPR activ: 0.6; Mdm2-MdmX inh: 78.4*; Apaf-1 inh: -2.8; Mdm2-MdmX conf: 45.4*; Full FLuc ctr: 62.6*

What do the screens show for `CC(=O)c1sc2nc(-c3cccs3)ccc2c1N`?
UBC13 polyUb: -5.8; XBP1 UPR activ: 1.4; CHOP UPR activ: 3.8; Mdm2-MdmX inh: -6.9; Apaf-1 inh: 23.3

What do the screens show for `CCOc1ccccc1N1CCN(C(=O)c2cc3ccccc3cc2OC)CC1`?
UBC13 polyUb: 0.2; XBP1 UPR activ: -1.1; CHOP UPR activ: -0.7; Mdm2-MdmX inh: 57.1*; Apaf-1 inh: 5.4; Mdm2-MdmX conf: 80.0*; Full FLuc ctr: 69.3*

Results for COc1ccc(-n2nnnc2S(=O)(=O)CC(=O)N2CCCCC2)cc1 ?
UBC13 polyUb: 3.3; XBP1 UPR activ: -10.2; CHOP UPR activ: -8.6; Mdm2-MdmX inh: 97.2*; Apaf-1 inh: 7.2; Mdm2-MdmX conf: 96.5*; Full FLuc ctr: 13.6

Results for O=c1c(Cl)cc(Cl)nn1-c1ccccc1 ?
UBC13 polyUb: -8.9; XBP1 UPR activ: 0.2; CHOP UPR activ: 3.4; Mdm2-MdmX inh: 54.7*; Apaf-1 inh: 2.9; Mdm2-MdmX conf: 27.8

What do the screens show for `COc1ccccc1CNS(=O)(=O)c1cc2c3c(c1)CCN3C(=O)CC2`?
UBC13 polyUb: 3.4; XBP1 UPR activ: 0.5; CHOP UPR activ: 0.1; Mdm2-MdmX inh: 19.1; Apaf-1 inh: 6.0

Results for COc1ccc(-n2nnc3c(SCC(=O)N4CCCc5ccccc54)ncnc32)cc1 ?
UBC13 polyUb: 0.9; XBP1 UPR activ: -0.3; CHOP UPR activ: -1.3; Mdm2-MdmX inh: -5.3; Apaf-1 inh: 3.7

What do the screens show for `CC(C)CC(=O)Nc1nnc(S(=O)(=O)N(C)Cc2ccco2)s1`?
UBC13 polyUb: -3.4; XBP1 UPR activ: -3.2; CHOP UPR activ: -1.0; Mdm2-MdmX inh: 9.5; Apaf-1 inh: 5.1

What do the screens show for `CCOn1c(-n2nc(C)cc2C)nc2ccccc2c1=O`?
UBC13 polyUb: 5.0; XBP1 UPR activ: -1.0; CHOP UPR activ: -0.5; Mdm2-MdmX inh: 29.8; Apaf-1 inh: -0.4

Results for CC(=O)Nc1ccc(S(=O)(=O)Nc2cc(S(=O)(=O)N3CCCCC3)ccc2O)cc1 ?
UBC13 polyUb: -13.1; XBP1 UPR activ: -0.8; CHOP UPR activ: -0.4; Mdm2-MdmX inh: 5.7; Apaf-1 inh: 3.7
